The text below walks through data of ChEMBL document CHEMBL1126849, “Synthesis of A-ring fluorinated derivatives of (17 alpha,20E/Z)-[125I]iodovinylestradiols: effect on receptor binding and receptor-mediated target tissue uptake” (J Med Chem, 1993).

What all share (conditions): in vivo
For series [1], the system named is Rattus norvegicus. The experiment in a line: Biodistribution in blood of immature femalee rat after 1 hr administration of 3 micro Ci (111 kBq) in the presence of (+E2). It counts as ADME, organism-based. In a few lines:
(§1)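 Immature female Long Evans rats (21–24 days, 45–70 g), unanesthetized in retention cages, given 3 µCi (111 kBq) 125I-labeled steroid i.v. via lateral tail vein. Vehicle was ethanol diluted in saline containing 1% Tween-80, giving 9% ethanol final. The blocking group received 60 µg unlabeled estradiol co-injected. Rats were killed under ether by axillary bleeding, and tissues were KCl-washed and gamma-counted. Data are %ID/g, mean ± SE, n=3–5.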

The test system of series [2] is Rattus norvegicus. The experiment in a line: Biodistribution in liver of Iimmature female rat after 1 hr administration of 3 micro Ci (111 kBq) in the presence of (+E2). It counts as ADME, organism-based. In a few lines:
as §1

Series [3] relates to Rattus norvegicus. In words: Biodistribution in spleen of Immature Female rat after 5 hour administration of 3 micro Ci (111 kBq) in the absence of 60 microg estradiol. Type of series: ADME, organism-based. In a few lines: (§2)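 Immature female Long Evans rats (21–24 days, 45–70 g), three to five per group, given 125I-labeled steroid (3 μCi, 111 kBq) by lateral tail vein without anesthesia. Vehicle: ethanol diluted in saline with 1% Tween-80, final ethanol 9%, 0.22 μm filtered. +E2 groups received 60 μg unlabeled estradiol co-injected. Killed under ether at set times; tissues KCl-washed, blotted, weighed, gamma counted; %ID/g, mean with SE.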

The test system of series [4] is Rattus norvegicus. The experiment in a line: Biodistribution in thyroid of Immature Female rat after 12 hour administration of 3 micro Ci (111 kBq) in the absence of 60 microg estradiol. It counts as ADME, organism-based, Thyroid gland. Put shortly:
as §2

Series [5] relates to Rattus norvegicus. The experiment in a line: Biodistribution in thyroid of Immature Female rat after 1 hr administration of 3 micro Ci (111 kBq) in the absence of 60 microg estradiol. Type of series: ADME, organism-based, Thyroid gland. Put shortly: as §2
Series [6] relates to Rattus norvegicus. In words: Biodistribution in thyroid of Immature Female rat after 1 hr administration of 3 micro Ci (111 kBq) in the presence of (+E2). It counts as ADME, organism-based, Thyroid gland. In a few lines:
as §2

The subject of series [7] is Rattus norvegicus. The experiment in a line: Biodistribution in blood of Immature Female rat after 5 hour administration of 3 micro Ci (111 kBq) in the absence of 60 microg estradiol. Type of series: ADME, organism-based. Put shortly:
as §1

Series [8] concerns Rattus norvegicus. In words: Biodistribution in fat of Immature Female rat after 12 hour administration of 3 micro Ci (111 kBq) in the absence of 60 microg estradiol. Type of series: ADME, organism-based, Adipose tissue. Put shortly:
as §1

For series [9], the system named is Rattus norvegicus. In words: Biodistribution in fat of Immature Female rat after 1 hr administration of 3 micro Ci (111 kBq) in the presence of (+E2). Type of series: ADME, organism-based, Adipose tissue. In a few lines:
as §1

For series [10], the system named is Rattus norvegicus. The experiment in a line: Biodistribution in fat of Immature Female rat after 5 hour administration of 3 micro Ci (111 kBq) in the absence of 60 microg estradiol. It counts as ADME, organism-based, Adipose tissue. In a few lines:
as §1

Series [11] concerns Rattus norvegicus. The experiment in a line: Biodistribution in lungs of Immature Female rat after 5 hour administration of 3 micro Ci (111 kBq) in the absence of 60 microg estradiol. Type of series: ADME, organism-based, Lung. Put shortly: as §1
For series [12], the system named is Rattus norvegicus. The experiment in a line: Biodistribution in muscle of Immature Female rat after 1 hr administration of 3 micro Ci (111 kBq) in the presence of (+E2). Type of series: ADME, organism-based, Muscle tissue. In a few lines:
as §2

The subject of series [13] is Rattus norvegicus. In words: Biodistribution in spleen of Immature Female rat after 3 hour administration of 3 micro Ci (111 kBq) in the absence of 60 microg estradiol. Type of series: ADME, organism-based. Put shortly:
as §2

Series [14] concerns Rattus norvegicus. The experiment in a line: Biodistribution in uterus / spleen, muscle, lungs of Immature Female rat after 1 hr administration of 3 micro Ci (111 kBq) in the absence of 60 microg estradiol. Type of series: ADME, organism-based. Put shortly: (§3)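 Same in vivo procedure: immature female Long Evans rats (21–24 days), three to five per group, 3 μCi (111 kBq) tracer i.v. via tail vein in 9% ethanol/saline/1% Tween-80, ± 60 μg estradiol co-injected at 1 h. Uterus %ID/g (gamma counting) divided by blood, or by nontarget organ (muscle, spleen, lungs), %ID/g to give ratios.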

The test system of series [15] is Rattus norvegicus. In words: Biodistribution in uterus / spleen, muscle, lungs of Immature Female rat after 5 hour administration of 3 micro Ci (111 kBq) in the absence of 60 microg estradiol. Type of series: ADME, organism-based. Put shortly:
as §3

Series [16] concerns Rattus norvegicus. In words: Biodistribution in kidney of Immature Female rat after 3 hour administration of 3 micro Ci (111 kBq) in the absence of 60 microg estradiol. It counts as ADME, organism-based. Put shortly: as §1
Series [17] has as its system Rattus norvegicus. The experiment in a line: Biodistribution in liver of Immature Female rat after 1 hr administration of 3 micro Ci (111 kBq) in the absence of 60 microg estradiol. Type of series: ADME, organism-based. Put shortly: as §1
The subject of series [18] is Rattus norvegicus. The experiment in a line: Biodistribution in liver of Immature Female rat after 1 hr administration of 3 micro Ci (111 kBq) in the presence of (+E2). Type of series: ADME, organism-based. In a few lines:
as §1

Series [19] has as its system Rattus norvegicus. In words: Biodistribution in lungs of Immature Female rat after 12 hour administration of 3 micro Ci (111 kBq) in the absence of 60 microg estradiol. Type of series: ADME, organism-based, Lung. Put shortly:
as §1

For series [20], the system named is Rattus norvegicus. The experiment in a line: Biodistribution in lungs of Immature Female rat after 1 hr administration of 3 micro Ci (111 kBq) in the presence of (+E2). It counts as ADME, organism-based, Lung. In a few lines: as §1
The test system of series [21] is Rattus norvegicus. The experiment in a line: Biodistribution in uterus / blood of Immature Female rat after 1 hr administration of 3 micro Ci (111 kBq) in the absence of 60 microg estradiol. Type of series: ADME, organism-based. In a few lines: as §3
The subject of series [22] is Rattus norvegicus. The experiment in a line: Biodistribution in uterus / blood of Immature Female rat after 1 hr administration of 3 micro Ci (111 kBq) in the presence of (+E2). Type of series: ADME, organism-based. In a few lines:
as §3

The test system of series [23] is Rattus norvegicus. In words: Biodistribution in uterus / blood of Immature Female rat after 3 hour administration of 3 micro Ci (111 kBq) in the absence of 60 microg estradiol. Type of series: ADME, organism-based. In a few lines:
as §3

For series [24], the system named is Rattus norvegicus. In words: Biodistribution in uterus / blood of Immature Female rat after 5 hour administration of 3 micro Ci (111 kBq) in the absence of 60 microg estradiol. Type of series: ADME, organism-based. Put shortly: as §3
The test system of series [25] is Rattus norvegicus. The experiment in a line: Biodistribution in uterus / spleen, muscle, lungs of Immature Female rat after 12 hour administration of 3 micro Ci (111 kBq) in the absence of 60 microg estradiol. It counts as ADME, organism-based. In a few lines: as §3
The test system of series [26] is Rattus norvegicus. The experiment in a line: Biodistribution in uterus/blood of immature female rat after 12 hour administration of 3 micro Ci (111 kBq) in the absence of 60 microg estradiol. Type of series: ADME, organism-based. In a few lines: (§4)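 Immature female Long Evans rats (21–24 days, 45–70 g), 3–5 per group, unanesthetized in retention cages, given 3 μCi (111 kBq) 125I-labeled steroid by lateral tail vein. Vehicle: ethanol diluted with saline containing 1% Tween-80, final ethanol 9%. +E2 group co-injected 60 μg unlabeled estradiol (1 h only). Killed under ether; tissues KCl-washed, weighed, gamma-counted. Output: %ID/g (mean, SE) and uterus to blood or nontarget (muscle, spleen, lungs) ratios.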

For series [27], the system named is Rattus norvegicus. The experiment in a line: Biodistribution in uterus/spleen, muscle, lungs of immature female rat after 12 hour administration of 3 micro Ci (111 kBq) in the absence of 60 microg estradiol. Type of series: ADME, organism-based. Put shortly: as §4
Series [28] deals with Rattus norvegicus. In words: Biodistribution in uterus/spleen, muscle, lungs of immature female rat after 1 hr administration of 3 micro Ci (111 kBq) in the absence of 60 microg estradiol. It counts as ADME, organism-based. In a few lines:
as §4

Series [29] relates to Rattus norvegicus. In words: Biodistribution in uterus/spleen, muscle, lungs of immature female rat after 1 hr administration of 3 micro Ci (111 kBq) in the presence of (+E2). Type of series: ADME, organism-based. In a few lines:
as §4

For series [30], the system named is Rattus norvegicus. In words: Biodistribution in uterus/spleen, muscle, lungs of immature female rat after 5 hour administration of 3 micro Ci (111 kBq) in the absence of 60 microg estradiol. Type of series: ADME, organism-based. In a few lines: as §4
Series [31] has as its system Rattus norvegicus. In words: Biodistribution in liver of Iimmature female rat after 3 hour administration of 3 micro Ci (111 kBq) in the absence of 60 microg estradiol. It counts as ADME, organism-based. Put shortly: as §1

Molecules are shown by their SMILES.

With `CO[C@H]1C[C@@]2(C)[C@@H](CC[C@@]2(O)/C=C\I)[C@@H]2CCc3c(ccc(O)c3F)[C@H]21`, in the series on Rattus norvegicus [1], the ID/g turned out to be 0.81%.
On to `CO[C@H]1C[C@@]2(C)[C@@H](CC[C@@]2(O)/C=C/I)[C@@H]2CCc3cc(O)c(F)cc3[C@H]21`, for which the ID/g with Rattus norvegicus [2] is given as 4.4%.
As for `CO[C@H]1C[C@@]2(C)[C@@H](CC[C@@]2(O)/C=C\I)[C@@H]2CCc3cc(O)c(F)cc3[C@H]21`, the ID/g came to 0.38% in the series on Rattus norvegicus [3]; 1899% in the series with Rattus norvegicus [4]; 217% in the series with Rattus norvegicus [5]; 170% in the series with Rattus norvegicus [6]; 0.34% with Rattus norvegicus [7]; 0.13% with Rattus norvegicus [8]. Moreover, the ID/g in the series on Rattus norvegicus [9] is 4.78%; with Rattus norvegicus [10], 0.66%; in the series on Rattus norvegicus [11], 0.35%; with Rattus norvegicus [12] it was 2.3%; in the series on Rattus norvegicus [13], 0.39%; in the series with Rattus norvegicus [14] it was 13.04%. In addition, the ID/g amounted to 25.79% in the series with Rattus norvegicus [15]; 1.02% with Rattus norvegicus [16]; 2.04% in the series on Rattus norvegicus [17]; 10.39% in the series on Rattus norvegicus [18]; 0.13% in the series with Rattus norvegicus [19]; 1.52% in the series with Rattus norvegicus [20]. The ID/g in the series on Rattus norvegicus [22] is reported as 1.12%; in the series on Rattus norvegicus [23], 21.19%; with Rattus norvegicus [24], 27.8%; with Rattus norvegicus [25], 33.82%. Also, the uterus/blood ratio in the series on Rattus norvegicus [21] amounted to 15.7.
As for `CO[C@H]1C[C@@]2(C)[C@@H](CC[C@@]2(O)/C=C/I)[C@@H]2CCc3c(ccc(O)c3F)[C@H]21`, the ID/g in the series on Rattus norvegicus [3] was 0.39%; in the series on Rattus norvegicus [4] it was 475%; in the series with Rattus norvegicus [5], 61%; in the series with Rattus norvegicus [6], 71%; with Rattus norvegicus [7] it was 0.17%; with Rattus norvegicus [8], 0.83%. For the same molecule, the ID/g with Rattus norvegicus [9] amounted to 2.3%; with Rattus norvegicus [10], 1.69%; in the series on Rattus norvegicus [11], 0.52%; in the series with Rattus norvegicus [12], 0.91%; in the series on Rattus norvegicus [13] it was 0.48%; in the series with Rattus norvegicus [14], 9.17%. Moreover, the ID/g with Rattus norvegicus [15] worked out at 26.5%; in the series on Rattus norvegicus [16], 1.3%; in the series with Rattus norvegicus [17] it was 3.32%; in the series with Rattus norvegicus [18] it was 3.24%; with Rattus norvegicus [19], 0.3%; in the series on Rattus norvegicus [20], 1.95%. The ID/g amounted to 3.57% in the series on Rattus norvegicus [22], 44.23% in the series with Rattus norvegicus [23], 68.66% in the series with Rattus norvegicus [24] and 50.9% in the series with Rattus norvegicus [25]. For the same molecule, the uterus/blood ratio in the series with Rattus norvegicus [21] was 30.4.
As to `C[C@]12CC[C@@H]3c4cc(F)c(O)cc4CC[C@H]3[C@@H]1CC[C@@]2(O)/C=C/I`, the ID/g in the series with Rattus norvegicus [26] is listed as 0.92%; with Rattus norvegicus [27], 1.25%; in the series on Rattus norvegicus [28] it was 1.42%; in the series on Rattus norvegicus [29], 0.81%; in the series with Rattus norvegicus [30] it was 1.14%; in the series on Rattus norvegicus [31], 2.87%.
